Consider 13 molecules from ChEMBL document CHEMBL2093137, “WHO-TDR NTD Screening”.

SMILES strings stand for the structures. ≈ marks a conversion by molar mass, not a printed value.

Series [1] in a line: WHO-TDR: Cytotoxicity. Type of series: toxicity, cell-based. To be noted: human, MRC5 cells.
Series [2] concerns Plasmodium falciparum K1. The series can be described thus: WHO-TDR: Malaria. Type of series: functional, organism-based, Homo sapiens. To be noted: Erythrocyte. In a few lines: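 Following previously published standard procedures, with a reference drug serving as positive control, compounds were tested on the Plasmodium falciparum K1 strain inside human red blood cells. The 10,000-compound diverse set came from Life Chemicals after filtering for drug-likeness and reactive groups. Potency against the parasite appears as IC50.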

Series [3] has as its system Trypanosoma cruzi. The series can be described thus: WHO-TDR: Chagas disease. It counts as functional, organism-based, Homo sapiens. To be noted: MRC5. The procedure, abridged:
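Following previously published standard procedures, with a reference drug as positive control, a whole-organism assay was run on Trypanosoma cruzi Tulahuen CL2 beta-galactosidase strain amastigotes inside MRC-5SV2 human lung fibroblast host cells. The 10,000 compounds tested formed a diverse Life Chemicals library filtered for drug-likeness and reactive groups. Results are expressed as IC50 for antiparasitic potency.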

Series [4] deals with Trypanosoma brucei brucei. As to the kind of experiment: WHO-TDR: Human African Trypanosomiasis (HAT). Type of series: functional, organism-based. To be noted: Squib-427. In a few lines:
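Bloodstream forms of the Trypanosoma brucei Squib 427 strain were tested in a whole-organism screen with a diverse library from Life Chemicals of 10,000 compounds. Before screening, the library was filtered for drug-likeness and for reactive groups. The assay used previously published standard procedures and included reference drugs as positive controls. Potency against the parasite is expressed as IC50.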

Series [5] has as its system Leishmania infantum. As to the kind of experiment: WHO-TDR: Leishmaniasis. Type of series: functional, organism-based, Mus musculus. To be noted: Macrophage. In a few lines:
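Following previously published standard procedures, a whole-organism screen was run on Leishmania infantum MHOM/MA(BE)/67 amastigotes within murine peritoneal macrophages, with a reference drug as positive control. The 10,000 compounds tested formed a diverse Life Chemicals library filtered for drug-likeness and reactive groups. Potency against the parasite is reported as IC50.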

Series [6] deals with Onchocerca ochengi. The series can be described thus: WHO-TDR: Onchocerciasis. It counts as functional. The arrangement: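 at 12.5 µM on microfilariae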. The procedure, abridged:
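Onchocerca ochengi or Onchocerca lienalis, animal pathogens used as surrogates for the human parasite, were screened as whole microfilariae against a 10,000-compound diverse library from Life Chemicals. The reported measures of activity are percent inhibition and IC50.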

Series [7] deals with Brugia malayi. As to the kind of experiment: WHO-TDR: Lymphatic Filariasis. It counts as functional. Also noted: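 tested at 10 µM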. The procedure, abridged: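 Percent inhibition and IC50 describe activity against Brugia malayi microfilariae in a whole-organism screen. The screen used previously published standard procedures with reference drugs as positive controls. Compounds came from a diverse Life Chemicals library of 10,000, filtered for drug-likeness and reactive groups.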

With `CCOC(=O)N1CCN(C(=O)Nc2nc(CC(=O)Nc3ccc(F)c(F)c3)cs2)CC1`, the IC50 in series [1], in series [2], in series [3], in series [4] and in series [5] was greater than 13.6 µg/mL in each case. The “% Inhibition” value in series [6] was determined as 100%; in series [7], 20%.
As for `COc1ccc(-c2cn3c(C(=O)Nc4ccc(F)cc4F)csc3n2)cc1`, the IC50 in series [1], in series [2], in series [3], in series [4] and in series [5] was greater than 11.6 µg/mL in each case. Besides, the results for the “% Inhibition” value in series [6] and in series [7] were 100% and 0%, respectively.
Consider `COc1ccc(-c2cn3c(C(=O)Nc4ccc(OC(F)(F)F)cc4)csc3n2)cc1`, for which the IC50 came out at 1.79 µg/mL (≈ 4.14 µM) in series [1]; 4.41 µg/mL (≈ 10.2 µM) in series [2]; 3.69 µg/mL (≈ 8.5 µM) in series [3]; 4.11 µg/mL (≈ 9.49 µM) in series [4]; 4.21 µg/mL (≈ 9.71 µM) in series [5]. The “% Inhibition” value is given as 100% in series [6] and 0% in series [7].
As for `Cc1cc(-c2nnc(SCC(=O)Nc3cccc(C(F)(F)F)c3)o2)c(C)o1`, the IC50 is greater than 11.9 µg/mL in series [1]; greater than 11.9 µg/mL in series [2]; greater than 11.9 µg/mL in series [3]; 4.69 µg/mL (≈ 11.8 µM) in series [4]; greater than 11.9 µg/mL in series [5]. Moreover, the “% Inhibition” value in series [6] was 100%; in series [7] it was 0%.
On to `O=C(Cc1csc(Nc2ccc(OC(F)(F)F)cc2)n1)NCC1CCCO1` (stereo unspecified), for which the IC50 in series [1] is greater than 12 µg/mL; in series [2], greater than 12 µg/mL; in series [3], 5.45 µg/mL (≈ 13.6 µM); in series [4], greater than 12 µg/mL; in series [5], greater than 12 µg/mL. Besides, the “% Inhibition” value in series [6] is on record as 100%; in series [7], 20%.
Turning to `c1ccc2c(c1)CCN(c1ncnc3[nH]ncc13)C2`, the IC50 in series [1], in series [2], in series [3], in series [4] and in series [5] was greater than 7.54 µg/mL in each case. In addition, the “% Inhibition” value was 100% in series [6] and 0% in series [7].
On to `COc1ccc(C(=O)Nc2ccc(SCC(=O)N3CCCC3)nn2)c(OC)c1`, for which the IC50 in series [1], in series [2], in series [3], in series [4] and in series [5] was greater than 12.1 µg/mL throughout. In addition, the results for the “% Inhibition” value in series [6] and in series [7] were 100% and 0%, respectively.
`COc1ccc(-c2cn3c(C(=O)Nc4cc(C)ccc4C)csc3n2)cc1`: the IC50 in series [1] is greater than 11.3 µg/mL; in series [2], greater than 11.3 µg/mL; in series [3] it was greater than 11.3 µg/mL; in series [4], 3.11 µg/mL (≈ 8.23 µM); in series [5], 5.86 µg/mL (≈ 15.5 µM). Also, the results for the “% Inhibition” value in series [6] and in series [7] were 100% and 0%, respectively.
As for `COc1ccc(CC(=O)Nc2ccc(SC)nn2)cc1`, the IC50 in series [1], in series [2], in series [3], in series [4] and in series [5] was greater than 8.68 µg/mL each time. Moreover, the entries for the “% Inhibition” value in series [6] and in series [7] were 100% and 0%, respectively.
As to `COc1ccccc1CNC(=O)CCc1csc(NC(=O)c2ccc(F)cc2)n1`, the IC50 in series [1], in series [2], in series [3], in series [4] and in series [5] was greater than 12.4 µg/mL each time. For the same molecule, the “% Inhibition” value in series [6] is on record as 100%; in series [7] it was 0%.
As for `FC(F)Sc1ccc(Nc2ncnc3[nH]ncc23)cc1`, the IC50 in series [1], in series [2], in series [3], in series [4] and in series [5] was greater than 8.8 µg/mL each time. Further, the “% Inhibition” value turned out to be 100% in series [6] and 0% in series [7].
Turning to `COc1ccc(C)cc1S(=O)(=O)N1CCN(c2ccc(Nc3cccnc3)nn2)CC1`, the IC50 is 10.3 µg/mL (≈ 23.4 µM) in series [1]; greater than 13.2 µg/mL in series [2]; 3.89 µg/mL (≈ 8.83 µM) in series [3]; greater than 13.2 µg/mL in series [4]; 4.28 µg/mL (≈ 9.71 µM) in series [5]. Besides, the “% Inhibition” value in series [6] worked out at 100%; in series [7] it was 0%.
As to `FC(F)(F)c1ccc(Nc2ncnc3[nH]ncc23)cc1`, the IC50 in series [1] is greater than 8.38 µg/mL; in series [2] it was greater than 8.38 µg/mL; in series [3] it was 2.72 µg/mL (≈ 9.73 µM); in series [4] it was 3.19 µg/mL (≈ 11.4 µM); in series [5], greater than 8.38 µg/mL. Further, the “% Inhibition” value was determined as 100% in series [6] and 0% in series [7].

As usually defined, the IC50 is the concentration that gives 50% inhibition. Broadly, the % Inhibition is the relative decrease from the control value, in per cent.
